Non-standard residues stand in square brackets, D forms with d. Residues, ends and D or L forms follow the SMILES beside them. Dmt = Cc1cc(O)cc(C)c1C[C@H](N)C(=O)O; Tic = O=C(O)[C@@H]1Cc2ccccc2CN1
Target: Delta-type opioid receptor (Mus musculus, UniProt P32300)
Assay: Antagonist activity against delta opioid receptor in mouse vas deferens assessed as effect on deltorphin 2-induced contraction
Type: functional, tissue-based
Conditions: read-out: pA2 (converted)
Method in brief: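 pA2 was measured against the δ agonist deltorphin II in mouse vas deferens and determined by the Kosterlitz and Watt method.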

Sequence of Delta-type opioid receptor (P32300 whole entry): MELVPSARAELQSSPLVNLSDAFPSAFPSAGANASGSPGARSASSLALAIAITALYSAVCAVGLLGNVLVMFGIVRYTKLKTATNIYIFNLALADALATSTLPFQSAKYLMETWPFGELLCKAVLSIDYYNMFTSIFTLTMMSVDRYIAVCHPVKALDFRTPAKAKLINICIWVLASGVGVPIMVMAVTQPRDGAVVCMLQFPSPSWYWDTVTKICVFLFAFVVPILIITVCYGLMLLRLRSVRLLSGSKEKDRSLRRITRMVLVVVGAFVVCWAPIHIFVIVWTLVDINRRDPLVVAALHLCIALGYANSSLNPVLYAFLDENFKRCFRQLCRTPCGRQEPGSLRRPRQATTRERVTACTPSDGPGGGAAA

Cc1cc(O)cc(C)c1C[C@H](N)C(=O)N1Cc2ccccc2C[C@H]1C(=O)N[C@@H](Cc1ccccc1)C(=O)N[C@@H](Cc1ccccc1)C(=O)O (H-[Dmt][Tic]FF-OH)
Kb: 0.2 nM
